Results reported in the RNAGym collection of RNA variant scans (doi:10.1126/science.aae0568).
This sample holds only a part of the variants without activity.

B1: tRNA (parent)
chain: GUUCCGUUGGCGUAAUGGUAACGCGUCUCCCUCCUAAGGAGAAGACUGCGGGUUCGAGUCCCGUACGGAACG

Variants of: B1
Experiment: yeast fitness relative to wild type (ratio to wild type); higher = fitter; tRNA-Arg(CCU), competitive growth, 37 C, YPD
How it was run: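 For this measurement, the tRNA-Arg(CCU) gene was varied by chemical synthesis at a 3% per-site mutation rate across 69 sites, and each variant was placed at the native genomic locus in Saccharomyces cerevisiae. The pooled strains went through a 24-hour competition in YPD at 37°C in six parallel replicates, with amplicons from start and end populations read by 100-nucleotide paired-end sequencing. Darwinian fitness relative to wild type followed from the change in each genotype's frequency. Genotypes needed ≥ 100 starting reads, and estimates < 0.5 were set to 0.5.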

Variant	yeast fitness
C55A A70G	0.557
G56C G58C C66U	0.625
A57G C61A	0.688
G51C U53A	0.544
U53A C60G	0.617
U53C A70U	0.848
U59C C61U	0.839
G52U A65G	0.793
G56A A69C	1.04
C55G U59A C62U	≤ 0.5
U53A A57U C60A A70U	≤ 0.5
G56C G63A	0.571
A57G A69C	0.799
A57G A69U	0.943
G58A C60U A70G	0.702
C55U C62U	0.708
U53A G56A A65U	≤ 0.5
G52A C62U	0.765
U53C A57G	0.79
U53C A57C	0.54
G52A G56C	0.687
G52A G56A	0.727
G58C C60A A65C	≤ 0.5
G58U A65G G67A	≤ 0.5

Variant	yeast fitness
G58A A65C G67A	0.643
G52A C61U G68A	0.561
G52C G63C A69C	≤ 0.5
A57C C60U	0.552
A57C C60G	0.503
A57G C60A C66G	0.558
U53C G58C	0.977
C55U A70G	0.705
G56A A57U	0.882
G56C G67C	0.696
C55A C61U G68A A70G	≤ 0.5
A57U A65C A69C	≤ 0.5
G56C C61A G63U	0.539
C60A C66U G68C	≤ 0.5
U54A A65U	0.618
U54A A65G	0.584
U54C C60G	0.539
U53A C66U	0.709
A57C C62U G68C	0.539
G56A G63A	0.726
G52C G68A	0.583
A57U U59C	0.569
U53A G68C	0.6
G51A U53A	0.534

Variant	yeast fitness
A57U A65U	0.618
U59G C62U	0.875
C55A C66G	≤ 0.5
C55A C66U	0.694
C55U G56C	0.593
A57C A65G	0.573
A57C A65U	0.606
G52U C55A	0.555
C60A C66U	0.608
C60A C66G	0.773
U54C U59G A70G	0.615
A57G A65C	0.919
G51C C60U G63A U64G	≤ 0.5
G56C A69U A70C	≤ 0.5
A57U U59G C66U	≤ 0.5
C60A A65U A70U	0.53
A57U G63C U64A A70U	0.646
G58C A69G	0.961
G56U A65U G68C	≤ 0.5
G52A A69C	0.738
G51A U54C	0.715
G51C C62G G68A A70U	≤ 0.5
G56C A57U C60U	0.698
A57U U64A	0.678

Variant	yeast fitness
U53A C55A C62U G63A A65U	≤ 0.5
A57U A65U G68C	≤ 0.5
G51U A70G	0.707
C60A C61A G63A	0.605
G56C A57C	0.529
G56C A57G	0.706
U59A G68U	0.769
U59A G68A	0.791
G56A U59C	1.05
U54A C62A	0.595
U54A C62G	0.637
C55G A65G C66G	0.567
G52C G63C	0.577
G56A A65G C66U G68A	0.609
C55G G68U	0.522
A57U C66U G68C A69U	≤ 0.5
A57C A69C	0.608
A57C A69G	0.562
U54G G63C A69C	0.535
G52C C61A	≤ 0.5
G52C C61U	0.66
G51C U59G	0.508
G51U A69C	0.824
A57U G67C	0.817

Variant	yeast fitness
C55U G63A	0.643
C55G C66G	0.768
A57C C62U	0.565
U53A A70C	0.769
G52A C60U	0.579
G51A U53G G58A	≤ 0.5
U54G G68A	0.541
C55G A69C	0.593
G52C C55U	0.522
U53G U64G A69C	0.841
G52A G58A C60G	≤ 0.5
U54A A57C	0.555
U54G C60G G63C	≤ 0.5
A57U G58C	0.636
C55U G63A A69C	0.537
A57C C61U A65U	0.563
G56A U59C A65C A70G	0.568
G51C C61G A70C	0.542
U53A G67U	0.657
A57C U64C	0.564
G52C A57U A69U	≤ 0.5
U53C C61A G68A	0.58
U59A C60G	0.655
G52A U54A	0.537

Variant	yeast fitness
G56C C62U	0.913
G56C C62G	0.559
U53C A57C A65U	≤ 0.5
U54C A65U	0.894
G58C C61U C66U	0.621
U54G G67A	0.637
U54G G67C	≤ 0.5
C55G A57U C62U	0.544
C55U G67A	0.871
U53C C60G	0.784
C55A G56A	0.514
U54G C55U	0.511
U53G A57G C62U	0.62
G58A A65U	1.04
G56A G63A G67C	0.543
G58C C61U	0.887
U54G G58A	0.544
G51C C61U	0.604
U54C G68C	0.776
U53A C62U A69U	≤ 0.5
U53C C62U	0.737
C55A A69C	0.613
U59C A65C	0.837
U54G A57U A65U	≤ 0.5

Variant	yeast fitness
C55G G63A	0.622
C55G G63C	0.636
A57U A70C	0.7
G51C C60G G67U	≤ 0.5
C60G C66A	0.541
A57U C66U	0.583
C55U A57U U64G	0.585
U54C A70C	0.925
U54C A70G	0.973
U53G U54A C62U	0.549
A57C G68U	0.696
A57C G68A	0.701
C55G U59A	0.677
G51C A65G	0.593
G52C C55U G63A A65U	≤ 0.5
C55U U59C	0.683
G56A A65G C66U A69U	0.573
C55A G58A	0.55
C55A G58C	0.534
U53C G56A	0.802
C55G U59C C60U G67U	0.548
A57U A65U G68C A69G	≤ 0.5
C55U C61G A65G G68A	0.584
